In brackets after ≈: the same amount, converted by molar mass.
What was measured:
[1] = Aqueous solubility of the compound; format: physicochemical
How it was run: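 Excess solid (3–5 mg) shaken in 0.5 mL water for 3 days, then centrifuged at 10,000g for 5 min. Supernatant diluted in water and analysed by LC/MS with UV peak area at 310 nm. Concentration read from a previously determined calibration curve, corrected for dilution.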

[2] = system: Mycobacterium tuberculosis; test: Antitubercular activity against Mycobacterium tuberculosis H37Rv by oxygen depletion assay; format: functional
How it was run: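 Early-log Mtb cultures in Dubos broth were diluted 100-fold and sealed at a 0.5 head-space ratio, then stirred for 20 days to reach NRP-2. The cells were handled anaerobically and exposed to 1.95–500 μM drug in two-fold dilutions for 7 days at 37°C. After three washes, the cells were spotted on 7H11 agar for 3 weeks. MAC was taken as the concentration giving 90% reduction in visible growth.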

[3] = system: Mycobacterium tuberculosis; test: Antitubercular activity against Mycobacterium tuberculosis H37Rv under aerobic conditions; format: functional
How it was run: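 Broth dilution MIC99 against Mtb H37Rv (ATCC 27294) and its H37Rv mutants under aerobic conditions. Compound stocks were made in DMSO at 20 mM.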

| Structure (SMILES) | solubility [1] | MAC [2] | MIC [3] |
| --- | --- | --- | --- |
| C[C@@H]1Oc2nc([N+](=O)[O-])cn2C[C@@H]1OCc1ccc(OC(F)(F)F)cc1 | 9.89 µg/mL (≈ 26.5 µM) | 16 µM | 0.2 µM (≈ 0.0747 µg/mL) |
| C[C@H]1Oc2nc([N+](=O)[O-])cn2C[C@@H]1OCc1ccc(OC(F)(F)F)cc1 | 10.3 µg/mL (≈ 27.6 µM) | 8 µM | 0.2 µM (≈ 0.0747 µg/mL) |
| O=[N+]([O-])c1cn2c(n1)OC[C@@H](OCc1ccc(OC(F)(F)F)cc1)C2 [PRETOMANID] | 10.2 µg/mL (≈ 28.4 µM) | 8 µM | 0.4 µM (≈ 0.144 µg/mL) |
